Values joined by “and” are separate entries in the source; they are usually repeats but may differ in a detail not shown here. Equal values may be shown once.
Test system: HEK-293T
Assay: Multiplex assay against HEK293T
Assay type: toxicity, cell-based
Details: human
Procedure, shortened: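 Imaging took place on a CQ1 microscope at 37°C and 5% CO2 once compound had been added to live cells stained at seeding with Hoechst33342, BioTracker Green Microtubule Cytoskeleton Dye, MitoTracker Red and Annexin V Alexa Fluor 680. CellPathfinder machine-learning gating classed cells as Hoechst high-intensity objects or normal cells, classed normal cells as having healthy, pyknosed or fragmented nuclei, and classed pyknosed cells as mitotic or apoptotic. Tubulin, mitochondrial-mass and membrane-permeability phenotypes are per cents of the healthy-nucleus cells.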

[1] = 12 h, 1 µM, compound concentration 1 uM
[2] = 12 h, 10 µM, compound concentration 10 uM
[3] = 24 h, 1 µM, compound concentration 1 uM
[4] = 24 h, 10 µM, compound concentration 10 uM
[5] = 48 h, 1 µM, compound concentration 1 uM
[6] = 48 h, 10 µM, compound concentration 10 uM

## O=C(Nc1cc(C(F)(F)F)ccc1N1CCCCC1)c1ccncc1
[1]
  Population Apoptotic (%): 16.06% and 9.24%
  Population Fragmented Nuclei (%): 3.1% and 6.12%
  Population Hoechst High Intensity Objects (%): 0%
  Population Membrane Permeable-Phenotype (%): 0% and 10.53%
  Population Mitochondria Different-Phenotype (%): 30.11% and 10.53%
  Population Mitotic Cells (%): 83.94% and 90.76%
  Population Normal (%): 100%
  Population Pyknosed Nuclei (%): 42.41% and 80.95%
  Total Cell Count: 323 and 147
[2]
  Population Apoptotic (%): 17.75% and 24.64%
  Population Fragmented Nuclei (%): 2.03% and 4.49%
  Population Healthy Nuclei (%): 48.84% and 17.98%
  Population Hoechst High Intensity Objects (%): 0.29% and 0%
  Population Membrane Permeable-Phenotype (%): 0% and 3.12%
  Population Mitochondria Different-Phenotype (%): 41.07% and 18.75%
  Population Mitotic Cells (%): 82.25% and 75.36%
  Population Normal (%): 99.71% and 100%
  Population Pyknosed Nuclei (%): 49.13% and 77.53%
  Population Tubulin-Different-Phenotype (%): 26.79% and 53.12%
  Total Cell Count: 345 and 178
[3]
  Population Apoptotic (%): 12.5% and 17.7%
  Population Fragmented Nuclei (%): 1.79% and 1.82%
  Population Healthy Nuclei (%): 72.45% and 29.7%
  Population Hoechst High Intensity Objects (%): 0%
  Population Membrane Permeable-Phenotype (%): 1.48% and 2.04%
  Population Mitochondria Different-Phenotype (%): 13.33% and 12.24%
  Population Mitotic Cells (%): 87.5% and 82.3%
  Population Normal (%): 100%
  Population Pyknosed Nuclei (%): 25.76% and 68.48%
  Population Tubulin-Different-Phenotype (%): 11.36% and 12.24%
[4]
  Population Apoptotic (%): 30.61% and 27.07%
  Population Fragmented Nuclei (%): 1.11% and 2%
  Population Healthy Nuclei (%): 66.15% and 31.5%
  Population Hoechst High Intensity Objects (%): 0.22% and 0.5%
  Population Membrane Permeable-Phenotype (%): 1.68% and 0%
  Population Mitochondria Different-Phenotype (%): 34.01% and 33.33%
  Population Mitotic Cells (%): 69.39% and 72.93%
  Population Normal (%): 99.78% and 99.5%
  Population Pyknosed Nuclei (%): 32.74% and 66.5%
  Population Tubulin-Different-Phenotype (%): 39.39% and 14.29%
  Total Cell Count: 450 and 201
[5]
  Population Apoptotic (%): 6.88% and 14.29%
  Population Fragmented Nuclei (%): 2.64% and 3.08%
  Population Healthy Nuclei (%): 85.29% and 66.08%
  Population Hoechst High Intensity Objects (%): 0%
  Population Membrane Permeable-Phenotype (%): 5.84% and 0.67%
  Population Mitochondria Different-Phenotype (%): 15.38% and 28.67%
  Population Mitotic Cells (%): 93.12% and 85.71%
  Population Normal (%): 100%
  Population Pyknosed Nuclei (%): 12.07% and 30.84%
[6]
  Population Apoptotic (%): 17.89% and 16.19%
  Population Fragmented Nuclei (%): 3.13% and 3.08%
  Population Healthy Nuclei (%): 80.83% and 56.54%
  Population Hoechst High Intensity Objects (%): 0% and 0.76%
  Population Membrane Permeable-Phenotype (%): 5.97% and 2.72%
  Population Mitochondria Different-Phenotype (%): 47.9% and 43.54%
  Population Mitotic Cells (%): 82.11% and 83.81%
  Population Normal (%): 100% and 99.24%
  Population Pyknosed Nuclei (%): 16.04% and 40.38%
  Total Cell Count: 767 and 262

## COc1cccc2c1c(NS(=O)(=O)c1ccc(Cl)s1)nn2Cc1cccc(CNC(=O)C(C)(C)O)c1
[1]
  Population Apoptotic (%): 31% and 34%
  Population Fragmented Nuclei (%): 6% and 7%
  Population Healthy Nuclei (%): 82% and 77%
  Population Hoechst High Intensity Objects (%): 6% and 10%
  Population Membrane Permeable-Phenotype (%): 0%
  Population Mitochondria Different-Phenotype (%): 39% and 52%
  Population Mitotic Cells (%): 68% and 65%
  Population Normal (%): 93% and 89%
  Population Pyknosed Nuclei (%): 10% and 15%
  Population Tubulin-Different-Phenotype (%): 26% and 23%
  Total Cell Count: 469 and 315
[2]
  Population Apoptotic (%): 42% and 35%
  Population Fragmented Nuclei (%): 6% and 5%
  Population Healthy Nuclei (%): 80% and 78%
  Population Hoechst High Intensity Objects (%): 7% and 11%
  Population Membrane Permeable-Phenotype (%): 0%
  Population Mitochondria Different-Phenotype (%): 51% and 69%
  Population Mitotic Cells (%): 57% and 65%
  Population Normal (%): 92% and 88%
  Population Pyknosed Nuclei (%): 12% and 16%
  Population Tubulin-Different-Phenotype (%): 38% and 33%
  Total Cell Count: 356 and 280
[3]
  Population Apoptotic (%): 26% and 44%
  Population Fragmented Nuclei (%): 7% and 6%
  Population Healthy Nuclei (%): 81% and 84%
  Population Hoechst High Intensity Objects (%): 2% and 7%
  Population Membrane Permeable-Phenotype (%): 0%
  Population Mitochondria Different-Phenotype (%): 22% and 37%
  Population Mitotic Cells (%): 73% and 55%
  Population Normal (%): 97% and 92%
  Population Pyknosed Nuclei (%): 11% and 8%
  Population Tubulin-Different-Phenotype (%): 17% and 15%
  Total Cell Count: 617 and 357
[4]
  Population Apoptotic (%): 40%
  Population Fragmented Nuclei (%): 10% and 9%
  Population Healthy Nuclei (%): 73% and 77%
  Population Hoechst High Intensity Objects (%): 5%
  Population Membrane Permeable-Phenotype (%): 0%
  Population Mitochondria Different-Phenotype (%): 34% and 46%
  Population Mitotic Cells (%): 60%
  Population Normal (%): 94%
  Population Pyknosed Nuclei (%): 16% and 12%
  Population Tubulin-Different-Phenotype (%): 23% and 22%
  Total Cell Count: 462 and 384
[5]
  Population Apoptotic (%): 16% and 28%
  Population Fragmented Nuclei (%): 10% and 11%
  Population Healthy Nuclei (%): 83%
  Population Hoechst High Intensity Objects (%): 2%
  Population Membrane Permeable-Phenotype (%): 0% and 2%
  Population Mitochondria Different-Phenotype (%): 18% and 21%
  Population Mitotic Cells (%): 83% and 71%
  Population Normal (%): 97%
  Population Pyknosed Nuclei (%): 6% and 4%
  Population Tubulin-Different-Phenotype (%): 11% and 10%
  Total Cell Count: 1062 and 591
[6]
  Population Apoptotic (%): 26% and 35%
  Population Fragmented Nuclei (%): 16% and 8%
  Population Healthy Nuclei (%): 72% and 83%
  Population Hoechst High Intensity Objects (%): 4%
  Population Membrane Permeable-Phenotype (%): 0%
  Population Mitochondria Different-Phenotype (%): 25% and 27%
  Population Mitotic Cells (%): 73% and 65%
  Population Normal (%): 95%
  Population Pyknosed Nuclei (%): 10% and 7%
  Population Tubulin-Different-Phenotype (%): 16% and 12%
  Total Cell Count: 646 and 550

— ChEMBL document CHEMBL5724801, “EUbOPEN Chemogenomics Library - Multiplex” (2024)
